Reference: paper PMC4876717 (ACS chemical neuroscience, 2015)

What was measured:
[1] = system: hydrolytic enzyme KIAA1363; details: relative to FAAH; cited from earlier work
[2] = system: triacylglycerol hydrolase (TGH); details: relative to FAAH; cited from earlier work
FAAH [3] = details: read-out: IC50 to FAAH in vitro; cited from earlier work
[4] = cited from earlier work
PgP/Bcrp = assay: PET imaging in wild-type and PgP/Bcrp knockout mice; format: in vivo
How it was run: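 Male […] mice, wild-type and Abcb1a/1b−/−Abcg2−/− (17–18 weeks), set up in the scanner as for the rat scans. Tracer (18 MBq, 0.12 nmol/100 μL) injected via tail-vein line. Dynamic 3D list-mode acquisition for 60 min (1 min × 4, 2 min × 8, 5 min × 8). Regional time-activity curves taken as SUV, processed as for rats. Three mice per genotype.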

[5] = PET imaging in rats, brain uptake; format: in vivo, Sprague-Dawley rats
How it was run: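 Male Sprague-Dawley rats (7 weeks, 210–230 g) under isoflurane (5% induction, 1–2% maintenance). Tail-vein catheter used to inject tracer (40–51 MBq, 0.7–1 nmol/200 μL). Scans: 90 min 3D list mode, 350–750 keV, binned 1 min × 4, 2 min × 8, […]. Filtered back-projection. ROIs on whole brain, cerebral cortex and cerebellum. Decay-corrected SUV from injected activity and body weight. n = 3.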

FAAH [6] = target: T1, FAAH (Rattus norvegicus, UniProt P97612); assay: PET blocking study with URB597 in rats; format: in vivo, Sprague-Dawley rats; details: pretreatment with URB597 3 mg/kg, 30 min iv before injection
T1 sequence (P97612 1-579): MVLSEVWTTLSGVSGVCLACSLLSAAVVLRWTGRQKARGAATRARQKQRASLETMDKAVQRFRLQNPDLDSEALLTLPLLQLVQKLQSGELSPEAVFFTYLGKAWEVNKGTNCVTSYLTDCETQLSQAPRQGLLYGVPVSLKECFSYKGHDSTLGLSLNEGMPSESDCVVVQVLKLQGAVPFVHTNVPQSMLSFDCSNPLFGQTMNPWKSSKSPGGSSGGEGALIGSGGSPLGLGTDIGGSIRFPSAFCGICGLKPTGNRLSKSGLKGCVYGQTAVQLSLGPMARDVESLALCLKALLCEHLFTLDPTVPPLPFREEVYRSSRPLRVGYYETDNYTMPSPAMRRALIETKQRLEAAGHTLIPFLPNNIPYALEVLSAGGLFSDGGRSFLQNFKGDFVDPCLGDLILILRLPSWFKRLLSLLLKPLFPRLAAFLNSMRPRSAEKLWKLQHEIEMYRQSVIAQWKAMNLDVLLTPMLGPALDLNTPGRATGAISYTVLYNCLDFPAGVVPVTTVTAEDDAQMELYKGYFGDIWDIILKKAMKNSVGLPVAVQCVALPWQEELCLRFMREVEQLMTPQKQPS
How it was run: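 Blocking arm of the rat brain PET, run in male Sprague-Dawley rats under isoflurane. Unlabelled FAAH inhibitor (3.0 mg/kg, in 300 μL saline with 10% ethanol and 5% Tween 80) given 30 min before the tracer (40–51 MBq, 0.7–1 nmol iv). Dynamic 90 min list-mode scan. Regional brain uptake taken as decay-corrected SUV and compared with baseline. Three rats per condition.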

[7] = Radiometabolite analysis in rat plasma and brain homogenate; format: in vivo, Sprague-Dawley rats; details: 15 min post-tracer injection
How it was run: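 Sprague-Dawley rats (n = 3) given tracer iv (82 MBq, 1.1 nmol) and killed at 15 min. Plasma separated (15,000 g, 2 min, 4 °C) and deproteinised with equal volume acetonitrile. Brain homogenised in ice-cold acetonitrile/water 1:1 and centrifuged; supernatant recovery >90%. Supernatants run on radio-HPLC (C18, acetonitrile/0.05 M NH4OAc 2:8, 2 mL/min). Parent fraction = parent peak area/total peak area × 100, decay-corrected.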

[8] = Lipophilicity, n-octanol/PBS liquid-liquid partition; format: physicochemical; details: pH 7.4
How it was run: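 Radiolabelled test compound (~150,000 cpm) shaken with n-octanol (3.0 g) and 0.1 M sodium phosphate-buffered saline pH 7.40 (3.0 g): vortexed 3 min at room temperature, centrifuged 3500 rpm 5 min. Weighed aliquots of each phase gamma-counted. Remaining organic layer repartitioned until logD values were consistent. LogD = log[(cpm/g octanol)/(cpm/g PBS)]. Triplicate.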

[9] = Stability of formulated tracer; format: physicochemical; details: within 90 min after formulation in saline
[10] = Whole body biodistribution in mice; format: in vivo, ddY mice; details: for Distribution of radioactivity, blood / Distribution of radioactivity, brain / Distribution of radioactivity, heart / Distribution of radioactivity, kidneys / Distribution of radioactivity, liver / Distribution of radioactivity, lungs / Distribution of radioactivity, muscle / Distribution of radioactivity, small intestine / Distribution of radioactivity, spleen / Distribution of radioactivity, testes: mean ± SD, n = 3
How it was run: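 Male ddY mice (7 weeks, 34–36 g) given tracer in saline (2 MBq, 0.03 nmol/200 μL) via tail vein. Three mice killed at each time point: 1, 5, 15, 30 and 60 min. Blood, brain, heart, lung, liver, spleen, kidneys, small intestine with contents, muscle and testes removed and weighed. Tissues gamma-counted with decay correction. Uptake expressed as %ID/g wet tissue.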

## COc1ccccc1CCCCCCC(=O)c1ncc(-c2ccccn2)o1 [MPPO, 7-(2-methoxyphenyl)-1-(5-(pyridin-2-yl)oxazol-2-yl)heptan-1-one]
[1]
  selectivity over hydrolytic enzyme KIAA1363: > 10^5 fold
[2]
  selectivity over triacylglycerol hydrolase (TGH): greater than 500 fold
FAAH [3]
  IC50: 10 nM

## O=[11C](NC1CCCCC1)Oc1ccc(O)c(-c2ccccc2)c1 [[^11C]CURB]
[4]
  logD7.4: 2.8

## [11CH3]Oc1ccccc1CCCCCCC(=O)c1ncc(-c2ccccn2)o1 [[^11C]MPPO, 7-(2-[^11C]methoxyphenyl)-1-(5-(pyridin-2-yl)oxazol-2-yl)heptan-1-one]
PgP/Bcrp; PgP/Bcrp KO mice
  peak brain uptake, cerebellum: 1.04 SUV
PgP/Bcrp; PgP/Bcrp KO vs wild type mice
  ratio of KO/WT in AUC, cerebellum: 1.2
  ratio of KO/WT in AUC, cerebral cortex: 1.2
PgP/Bcrp; mice, blood-brain barrier
  substrate for Pgp/Bcrp: not likely a substrate for Pgp/Bcrp
PgP/Bcrp; wild type mice
  peak brain uptake, cerebellum: 0.78 SUV
  peak brain uptake, cerebral cortex: 0.74 SUV
[5]; rat brain PET, after injection
  time of peak radioactivity in brain tissues: 1.5 min
[5]; rat brain PET, baseline
  highest (peak) radioactivity in cerebellar nuclei: 0.87 SUV
[5]; rat whole brain PET
  brain washout, 5 min/60 min ratio: 5.1
  maximum uptake in whole brain: 0.65 SUV
FAAH [6]
  specificity to FAAH in rat brains: modest
[7]; rat brain homogenates
  metabolism (radioactivity associated with hydrophilic metabolites): 75%
[7]; rat plasma
  metabolism (radioactivity associated with hydrophilic metabolites): 90%
[8]
  logD: 3.43
[9]
  radiolysis after formulation: no radiolysis was observed
[10]; mice biodistribution
  brain uptake: 0.8 SUV
[10]; mice, 1 min after injection
  Distribution of radioactivity, blood: 1.83 ± 0.15 %ID/g
  Distribution of radioactivity, brain: 1.87 ± 0.20 %ID/g
  Distribution of radioactivity, heart: 6.89 ± 0.60 %ID/g
  Distribution of radioactivity, kidneys: 12.64 ± 0.56 %ID/g
  Distribution of radioactivity, liver: 9.78 ± 1.10 %ID/g
  Distribution of radioactivity, lungs: 17.47 ± 3.88 %ID/g
  Distribution of radioactivity, muscle: 1.78 ±0.16 %ID/g
  Distribution of radioactivity, small intestine: 3.08 ± 0.29 %ID/g
  Distribution of radioactivity, spleen: 2.28 ± 0.50 %ID/g
  Distribution of radioactivity, testes: 0.44 ± 0.05 %ID/g
[10]; mice, 5 min after injection
  Distribution of radioactivity, blood: 0.75 ± 0.07 %ID/g
  Distribution of radioactivity, brain: 2.27 ± 0.16 %ID/g
  Distribution of radioactivity, heart: 1.65 ± 0.07 %ID/g
  Distribution of radioactivity, kidneys: 17.17 ± 1.67 %ID/g
  Distribution of radioactivity, liver: 18.61 ± 2.31 %ID/g
  Distribution of radioactivity, lungs: 4.88 ± 0.41 %ID/g
  Distribution of radioactivity, muscle: 1.03 ± 0.09 %ID/g
  Distribution of radioactivity, small intestine: 7.22 ± 0.89 %ID/g
  Distribution of radioactivity, spleen: 1.29 ± 0.22 %ID/g
  Distribution of radioactivity, testes: 0.67 ± 0.02 %ID/g
[10]; mice, 15 min after injection
  Distribution of radioactivity, blood: 0.38 ± 0.03 %ID/g
  Distribution of radioactivity, brain: 1.81 ± 0.09 %ID/g
  Distribution of radioactivity, heart: 0.55 ± 0.01 %ID/g
  Distribution of radioactivity, kidneys: 13.70 ± 0.69 %ID/g
  Distribution of radioactivity, liver: 20.05 ± 1.43 %ID/g
  Distribution of radioactivity, lungs: 1.20 ± 0.04 %ID/g
  Distribution of radioactivity, muscle: 0.58 ± 0.17 %ID/g
  Distribution of radioactivity, small intestine: 18.54 ± 4.00 %ID/g
  Distribution of radioactivity, spleen: 0.60 ± 0.03 %ID/g
  Distribution of radioactivity, testes: 0.59 ± 0.00 %ID/g
[10]; mice, 30 min after injection
  Distribution of radioactivity, blood: 0.34 ± 0.05 %ID/g
  Distribution of radioactivity, brain: 1.40 ± 0.15 %ID/g
  Distribution of radioactivity, heart: 0.51 ± 0.03 %ID/g
  Distribution of radioactivity, kidneys: 9.55 ± 0.65 %ID/g
  Distribution of radioactivity, liver: 17.47 ± 1.10 %ID/g
  Distribution of radioactivity, lungs: 1.19 ± 0.18 %ID/g
  Distribution of radioactivity, muscle: 0.50 ± 0.17 %ID/g
  Distribution of radioactivity, spleen: 0.49 ± 0.03 %ID/g
  Distribution of radioactivity, testes: 0.48 ± 0.02 %ID/g
[10]; mice, 60 min after injection
  Distribution of radioactivity, heart: 0.32 ± 0.03 %ID/g
  Distribution of radioactivity, kidneys: 6.20 ± 0.70 %ID/g
  Distribution of radioactivity, liver: 13.69 ±0.63 %ID/g
  Distribution of radioactivity, lungs: 0.64 ± 0.08 %ID/g
  Distribution of radioactivity, muscle: 0.24 ± 0.04 %ID/g
  Distribution of radioactivity, small intestine: 13.75 ±3.44 %ID/g
  Distribution of radioactivity, spleen: 0.37 ±0.01 %ID/g
  Distribution of radioactivity, testes: 0.30 ± 0.03 %ID/g
[10]; mice, blood radioactivity
  blood clearance, 1 min/60 min ratio: 6.1
[10]; mice, brain radioactivity
  brain washout, 5 min/60 min ratio: 2.6

## O=C(Nc1cccnn1)N1CCC(=Cc2cccc(Oc3ccc(C(F)(F)F)cn3)c2)CC1 [[^11C]PF-04457845]
[4]
  logD7.4: 3.48
